Screening results from PubChem.
Sampled rows, rich in hits. Any-hit rate of the full collection: about 0.7%.
NPR1 activator = GC-A (human) enzyme activation; P16066; HEK293 GC-A cells, cGMP TR-FRET, EC30 ANP; 0% at EC30 ANP, 100% saturating ANP; activation, % at 10 µM; actives 0.14% (n = 370,000); AID 1671463; in the data active = activation above about 40%
CaV13 FRET inh = Primary screen for inhibitors of IQ motif and Ca2+-dependent inactivation inhibitor domain binding in CACNA1D, Förster resonance energy transfer in living cells, … | HEK cells, CFP/YFP FRET ICDI-IQ, plate reader, 10 min; percent FRET-ratio fall versus neutral wells | inhibition, % at 12.3 µM | actives 0.098% (n = 340,000) | AID 743397;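 active = mean replicate inhibition of at least 30% and at least 1% of replicates passing that level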;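 note: 0% = median of the neutral control wells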
Vif imaging = blocks HIV Vif function | HEK293T cells, Vif self-association by quenched fluorescence, imaging, 24 h | inhibition, % at 7.49 µM | actives 0.35% (n = 340,000) | AID 602346; in the data active = inhibition above about 50%, passing the limit was not always enough
N-glyco inh = N-linked glycosylation inhibition; D54 ERlucT glycosylation luciferase reporter, 24 h; percent of 100 nM tunicamycin response; reporter increase, % at 12.5 µM; actives 0.23% (n = 360,000);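 active = mean luciferase reporter signal, scaled so untreated is 0 and the glycosylation-blocking control 100, at or above a set limit in every replicate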;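 note: luciferase carries N-glycosylation sites so blocking glycosylation raises the light; 0% = median of neutral control wells and 100% = median of 100 nM tunicamycin wells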
XiGFP reactiv = activators of X-chromosome reactivation in mouse fibroblasts. activation, % at 7.58 µM. XiGFP mouse fibroblasts, % GFP-positive cells imaging, 3 d; cells co-treated with 5-aza-dC sensitizer; scaled so ellipticine positive control = 100%. actives 0.055% (n = 360,000);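 active = mean normalized replicate activation at least 10% and every replicate at or above 10%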;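 note: 0% = median of on-plate neutral control wells and 100% = ellipticine 6 µM median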
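System: 68-5-11 XiGFP fibroblast line; Timing: 3 days compound exposure; Compound dosing: one concentration, pinned; Benchmarks: positive control ellipticine, 6 µM final; Buffer or medium: DMEM containing 5-aza-dC.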
GC-B act = GC-B (human) receptor activation; P20594; HEK293-GC-B cells, CNP EC30, cGMP TR-FRET; 0% at EC30 CNP, 100% saturating CNP; activation, % at 10 µM; actives 0.11% (n = 370,000);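 active = activation at 10 µM reaching about 35% in either raw or pattern-adjusted values, limit read from the data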
Numbers without * were called inactive; u = inconclusive; x = not tested or not shown.

SMILES	NPR1 activator	CaV13 FRET inh	Vif imaging	N-glyco inh	XiGFP reactiv	GC-B act
COc1ccc(-n2nc(C(=O)NCC(=O)Nc3cccc(Cl)c3)c3ccccc3c2=O)cc1OC	0	-5	53*	4	0	-12
CC(=O)Nc1ccc(C(=O)CSc2nnnn2C)cc1	-2	7	-3	0	0	2
C[C@H](CO)N1C[C@H](C)[C@@H](CN(C)C(=O)CCCN(C)C)OCCCC[C@H](C)Oc2ccc(NC(=O)CCC(F)(F)F)cc2C1=O	x	x	x	x	-1	x
COc1ccc(CCNC(=O)c2c(C)nn(CC(C)C)c2Cl)cc1	6	-6	-5	4	0	-4
O=c1cc(-c2ccc(Cl)cc2)oc(=O)[nH]1	-4	-6	-3	0	0	1
O=[N+]([O-])c1ccc(-c2cn3nc(-c4ccccc4)c(-c4ccccc4)nc3n2)cc1	0	u	0	-6	0	11
O=C(CNC(=O)c1ccco1)N=Nc1c(O)n(CCc2ccccc2)c2ccccc12	-2	-2	3	34*	0	-8
O=C1CCCN1CCCNc1nc(NCc2ccccc2)nc2ccsc12	-10	-7	x	38*	0	-9
O=C(Cn1nnc(-c2ccccc2)n1)OC1CCOC1=O (stereo not drawn)	54*	x	x	0	x	1
CC(=NNC(=O)c1ccncc1)c1ccccc1O	-1	-11	-2	-4	0	3
CN1/C(=C/c2cccc[n+]2C)Sc2ccccc21	-5	-4	118*	15	0	-12
O=C(O)c1ccccc1C(=O)Nc1ccccc1NC(=O)c1ccccc1C(=O)O	2	-5	-2	1	0	1
CCOc1ccc(C(=S)N2CCOCC2)cc1OC	-3	x	5	1	x	-1
Cc1c(NC(=O)c2cc3ccccc3oc2=O)c(=O)n(-c2ccccc2)n1C	-5	-5	90*	-1	x	5
Cn1nnnc1Sc1ncnc2scc(-c3ccc(Br)cc3)c12	2	-11	11	-11	0	3
Cc1ccc(-c2nc3cnccn3c2Nc2ccc3c(c2)OCO3)cc1	51*	-7	-7	-3	0	50*
Cc1ccc(S(=O)(=O)Nc2ccc3c(c2)C(=O)N([C@H](C)CO)C[C@H](C)[C@H](CN(C)S(=O)(=O)c2ccc(F)cc2)OCCCC[C@H](C)O3)cc1	x	x	x	x	-1	x
COc1ccc(CN2CC3(C2)CN(Cc2ccc4c(c2)OCO4)[C@H](CO)c2[nH]c4cc(OC)ccc4c23)cc1	x	x	x	x	0	x
Cc1cc(C)c2sc(NC(=O)c3ccc([N+](=O)[O-])o3)nc2c1	-4	-4	-11	44*	0	-7
